What all share (assay type): functional
Test [1] concerns Mycobacterium tuberculosis. Kind of test: Antimycobacterial activity against Mycobacterium tuberculosis H37Rv at 6.25 ug/ml by BACTEC 460. The following applies: for inhibition at 6.25 µg/mL: Mycobacterium tuberculosis, H37Rv.
In test [2] the test system is U-937. Kind of test: Cytotoxicity against human U937 cells assessed as cell viability at 1 ug/ml after 24 hrs by MTT assay. Particulars: U-937, 24 h, read-out: Activity. The essentials: (§1)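 U937 human monocytic cells seeded at 1 × 10⁵ cells/mL and allowed to adhere for 1 h at 37 °C under 5% CO₂. Non-adherent cells were rinsed off with RPMI 1640. Adherent cells were exposed in triplicate to compound, medium alone (live control) or 3% Tween 20 (dead control). MTT (5 mg/mL stock in PBS) was added for 3 h at 37 °C. Formazan was dissolved in 0.4 M HCl/isopropanol and A600 read. Values given as percent viability.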
(In general: Tetrazolium dyes change colour on reduction, which living cells bring about.)

Test [3] deals with U-937. Kind of test: Cytotoxicity against human U937 cells assessed as cell viability at 10 ug/ml after 72 hrs by MTT assay. The following applies: U-937, 72 h, read-out: Activity. The essentials: as §1
Test [4] deals with U-937. Kind of test: Cytotoxicity against human U937 cells assessed as cell viability at 10 ug/ml after 24 hrs by MTT assay. Particulars: U-937, 24 h, read-out: Activity. In outline:
as §1

Test [5] has as its system U-937. Put plainly: Cytotoxicity against human U937 cells assessed as cell viability at 1 ug/ml after 72 hrs by MTT assay. Particulars: U-937, 72 h, read-out: Activity. In outline:
as §1

As a reminder, the inhibition is the share of the control response that was lost under treatment. Higher therefore signals strong suppression. As to `Cc1cc(C(OCC(O)CNc2nnn[nH]2)c2ccncc2)c2cc(Br)ccc2n1` (stereo unspecified), in test [1], testing at 6.25 µg/mL gave an inhibition of 20%.

Consider `Cc1cc(C(OCC(O)Cn2cccn2)c2ccncc2)c2cc(Br)ccc2n1` (stereo unspecified), for which at 6.25 µg/mL the inhibition in test [1] was 9%.

As for `Cc1cc(C(OCC(O)CN2CCN(c3ccccn3)CC2)c2ccncc2)c2cc(Br)ccc2n1` (stereo unspecified), testing at 6.25 µg/mL in test [1] gave an inhibition of 4%.

As to `OC(COC(c1ccccc1)c1cccc2ccccc12)CN1CCN(c2ccc(Cl)cc2)CC1` (stereo unspecified), 6.25 µg/mL produced 5% inhibition in test [1].

`Cc1cc(C(OCC(O)CN(C)CCO)c2ccncc2)c2cc(Br)ccc2n1` (stereo unspecified) gave an inhibition at 6.25 µg/mL in test [1] of 13%.

For the compound `OC(COC(c1ccccc1)c1cccc2ccccc12)CN1CCN(c2cccc(C(F)(F)F)c2)CC1` (stereo unspecified), at 6.25 µg/mL the inhibition in test [1] was 11%.

As to `Cc1cc(C(OCC(O)Cn2ccc(C)n2)c2ccncc2)c2cc(Br)ccc2n1` (stereo unspecified), in test [1], the inhibition at 6.25 µg/mL came out at 8%.

Turning to `OC(COC(c1ccccc1)c1cccc2ccccc12)CN1CCN(c2ccccn2)CC1` (stereo unspecified), in test [1], testing at 6.25 µg/mL gave an inhibition of 23%.

As to `OC(COC(c1ccccc1)c1cccc2ccccc12)CN1CCN(c2ccc(Cl)c(Cl)c2)CC1` (stereo unspecified), 6.25 µg/mL produced 4% inhibition in test [1].

For `COc1ccccc1N1CCN(CC(O)COC(c2ccccc2)c2cccc3ccccc23)CC1` (stereo unspecified), the viability at 1 µg/mL in test [2] is 81%; in test [5], 64%. Also, the values for the viability at 10 µg/mL in test [3] and in test [4] were 62% and 81%, respectively. Also, at 6.25 µg/mL the inhibition in test [1] was 90%.

Consider `OC(COC(c1ccccc1)c1cccc2ccccc12)CN1CCN(Cc2ccccc2)CC1` (stereo unspecified), for which the figures for the viability at 1 µg/mL in test [2] and in test [5] were 77% and 71%, respectively. In addition, the viability at 10 µg/mL in test [3] worked out at 74%; in test [4] it was 77%. The same compound gave an inhibition at 6.25 µg/mL in test [1] of 91%.

In turn, `Cc1cc(C(OCC(O)CNCCN)c2ccncc2)c2cc(Br)ccc2n1` (stereo unspecified) registered an inhibition at 6.25 µg/mL in test [1] of 5%.

For the compound `OC(COC(c1ccccc1)c1cccc2ccccc12)CN1CCN(c2ccc(F)cc2)CC1` (stereo unspecified), 6.25 µg/mL produced 14% inhibition in test [1].

As to `Cc1cc(C(OCC(O)CNc2ncn[nH]2)c2ccncc2)c2cc(Br)ccc2n1` (stereo in doubt; 12) [1-(1H-1,2,4-TRIAZOL-5-YLAMINO)-3-((6-BROMO-2-METHYLQUINOLIN-4-YL)(PYRIDIN-4-YL)METHOXY)PROPAN-2-OL (STRUCTURAL MIX)], at 6.25 µg/mL the inhibition in test [1] was 22%.

Regarding `OC(COC(c1ccccc1)c1cccc2ccccc12)CN1CCN(C(c2ccccc2)c2ccccc2)CC1` (stereo unspecified), the viability at 1 µg/mL in test [2] came out at 93%; in test [5], 79%. Further, the viability at 10 µg/mL in test [3] came out at 70%; in test [4], 74%. Moreover, at 6.25 µg/mL the inhibition in test [1] was 98%.

Consider `COc1cccc(N2CCN(CC(O)COC(c3ccccc3)c3cccc4ccccc34)CC2)c1` (stereo unspecified), for which the viability at 1 µg/mL in test [2] and in test [5] was 100% in each case. In addition, the viability at 10 µg/mL in test [3] came out at 63%; in test [4], 82%. Also, in test [1], testing at 6.25 µg/mL gave an inhibition of 99%.

On to `Cc1cc(C(OCC(O)Cn2ccnc2)c2ccncc2)c2cc(Br)ccc2n1` (stereo unspecified), for which the inhibition at 6.25 µg/mL in test [1] was found to be 7%.

In test [1], `Cc1cc(C(OCC(O)Cn2cncn2)c2ccncc2)c2cc(Br)ccc2n1` (stereo unspecified) had an inhibition at 6.25 µg/mL of 10%.

On to `Cc1cc(C(OCC(O)CNc2ncn[nH]2)c2ccncc2)c2cc(Br)ccc2n1` (stereo in doubt; 13) [1-(1H-1,2,4-TRIAZOL-5-YLAMINO)-3-((6-BROMO-2-METHYLQUINOLIN-4-YL)(PYRIDIN-4-YL)METHOXY)PROPAN-2-OL (STRUCTURAL MIX)], for which, in test [1], the “inhibition (INH)” value is recorded as 15%.

In turn, `COCCNCC(O)COC(c1ccncc1)c1cc(C)nc2ccc(Br)cc12` (stereo unspecified) displayed an inhibition at 6.25 µg/mL in test [1] of 19%.

The values above are taken from ChEMBL document CHEMBL1157856, “Novel quinoline and naphthalene derivatives as potent antimycobacterial agents” (2010).
